SKKanGAS inh: SKKanGAS growth inhibition | actives 1.3% (n = 300,000) | inhibition, % at 7.5 µM | S. pyogenes SKKanGAS, kanamycin growth, BacTiter-Glo, 6 h;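 active means mean replicate score, as percent of positive control median, at least 50; inconclusive means mean below 50 but one replicate at or above 50; inactive means mean and every replicate below 50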;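 further: strain carries kanamycin resistance gene driven by streptokinase promoter and grows in 40 µg/ml kanamycin; loss of luminescence reflects streptokinase promoter inhibition or plain growth inhibition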
Mdm2 MdmX PPI: disrupts the human Mdm2-MdmX interaction. AID 485346. O15151+Q00987. actives 3% (n = 330,000). inhibition, % at 8 µM. SaOS-2 split-luciferase Mdm2/MdmX complementation, luminescence;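 active means inhibition of at least 50% at 8 µM in the primary screen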
Target sequence (O15151 whole entry, looked up): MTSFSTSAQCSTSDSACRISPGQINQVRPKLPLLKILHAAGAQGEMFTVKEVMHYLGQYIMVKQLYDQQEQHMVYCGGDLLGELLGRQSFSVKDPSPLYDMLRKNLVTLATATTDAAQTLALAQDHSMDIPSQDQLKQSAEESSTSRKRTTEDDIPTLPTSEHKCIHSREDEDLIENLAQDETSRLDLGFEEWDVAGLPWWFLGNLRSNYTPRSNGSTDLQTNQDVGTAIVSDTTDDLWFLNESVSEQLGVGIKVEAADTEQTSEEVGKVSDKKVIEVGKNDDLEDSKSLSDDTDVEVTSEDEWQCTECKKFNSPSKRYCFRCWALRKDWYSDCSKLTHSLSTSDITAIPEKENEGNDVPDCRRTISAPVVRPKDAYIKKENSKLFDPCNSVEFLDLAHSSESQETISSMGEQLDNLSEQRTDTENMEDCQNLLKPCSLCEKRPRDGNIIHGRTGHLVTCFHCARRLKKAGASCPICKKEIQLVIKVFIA
Target sequence (Q00987 whole entry, looked up): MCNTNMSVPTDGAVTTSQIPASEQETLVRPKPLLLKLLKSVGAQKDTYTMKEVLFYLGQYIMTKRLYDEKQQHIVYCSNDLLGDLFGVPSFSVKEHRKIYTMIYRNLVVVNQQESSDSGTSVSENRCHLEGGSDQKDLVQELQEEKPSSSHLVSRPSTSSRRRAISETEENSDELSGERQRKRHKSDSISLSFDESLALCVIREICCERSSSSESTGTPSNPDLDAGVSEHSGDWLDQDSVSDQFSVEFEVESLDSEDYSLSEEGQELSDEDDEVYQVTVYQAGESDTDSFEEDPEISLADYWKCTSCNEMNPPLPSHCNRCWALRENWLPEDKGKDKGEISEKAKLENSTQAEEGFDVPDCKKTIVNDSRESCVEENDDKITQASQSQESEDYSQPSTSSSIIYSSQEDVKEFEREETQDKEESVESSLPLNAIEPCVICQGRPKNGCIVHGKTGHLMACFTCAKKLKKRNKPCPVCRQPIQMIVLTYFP
T cruzi inh: T. cruzi replication inhibition; T. cruzi beta-gal in NIH3T3, luminescence, 90 h; actives 1.4% (n = 300,000); inhibition, % (no concentration beside the values);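 active means mean inhibition across valid replicates above about 55%, limit read from the data; inconclusive means mean below that limit but half or more replicates reach it; inactive means mean below it, under half of replicates reach it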;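 further: signal also drops with host cell toxicity which is not excluded here; higher percent means less beta-gal luminescence so fewer parasites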
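System: mouse NIH/3T3 fibroblasts infected with β-gal-expressing T. cruzi Tulahuen C4 / Input: NIH/3T3 cells, 5,000 per well / Buffer or medium: Low-serum DMEM with 2% FBS / Probe or stimulus: 5000 reporter trypomastigotes per well / Schedule: ≥90 h infection period, 3 h prior cell attachment / Measured by: GalScreen luminescence, 60 min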
aSyn 5UTR inh: MLPCN primary screen, SNCA 5' untranslated region; alpha-synuclein 5'UTR reporter, inhibitor activity; inhibition, % (tested at 7.5 µM); actives 0.82% (n = 300,000); AID 1813; in the data active means inhibition above about 60%; inconclusive means no clear call, values can overlap the other calls;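 further: H4 neuroglioblastoma cells stably carrying SNCA 5'UTR luciferase fusion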
CSC inhib: blocks cancer stem cells | inhibition, % at 7.5 µM | actives 1.1% (n = 300,000) | AID 2717 | cancer stem cell-like cells viability, luminescence; in the data active means inhibition above about 75%; inconclusive means no clear call, values can overlap the other calls; tested in HMLE shEcad cells
Mdm2-MdmX conf: confirmation of human Mdm2/MdmX interaction inhibitors; shares compounds with Mdm2 MdmX PPI; Mdm2-MdmX binding, luminescent assay; inhibition, % at 8 µM; actives 55% (n = 10,000); AID 489028; in the data active means inhibition above about 40%
FLuc counter: full-length luciferase inhibition in Mdm2/MdmX counter-screen; shares compounds with Mdm2 MdmX PPI; SaOS-2 full-length luciferase counterscreen, luminescence; inhibition, % at 8 µM; actives 77% (n = 6,200); AID 504607;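 active means mean inhibition at 8 µM reaching about 37%, which flags the compound as non-specific, limit read from the data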;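 further: p53-null SaOS-2 cells with luciferase driven by a doxycycline-inducible promoter; compound on cells about two nights before reading with doxycycline added after day one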
A number is an active result; . = inactive; ? = inconclusive; / = not tested or not shown. Sampled rows, rich in hits. Any-hit rate of the full collection: about 5.4%.

SMILES | SKKanGAS inh | Mdm2 MdmX PPI | T cruzi inh | aSyn 5UTR inh | CSC inhib | Mdm2-MdmX conf | FLuc counter
Cc1cccc(OCC(O)Cn2c(=N)n(Cc3ccccc3)c3ccccc32)c1 (stereo not given) | . | 88 | . | . | . | 64 | 64
CC(C(=O)Nc1ccc2c(c1)OCCO2)N(C)CC(=O)Nc1ccccc1Br (stereo not given) | / | . | / | / | / | / | /
O=C(NC1CCCCC1)C(c1ccc(F)cc1)N(Cc1ccccc1)C(=O)CN1C(=O)c2ccccc2S1(=O)=O (stereo not given) | . | 61 | . | . | . | 66 | 94
O=C(CCS(=O)(=O)c1cccc2nsnc12)NC1CCCCC1 | . | . | . | . | . | / | /
C[C@]12C(=O)N(c3ccccc3)C(=O)N1[C@H]1c3ccccc3OC[C@@H]1[C@H]2c1ccccc1 | / | . | / | / | . | / | /
CC(C)OC(=O)c1c2nc3ccccc3nc2n2c1[nH]c(=O)c1ccccc12 | 55.3 | 59.5 | . | . | . | . | 47.8
COc1ccc(CC(=O)Nc2ccc(S(=O)(=O)N3CCN(C)CC3)cc2)cc1 | / | . | / | / | / | / | /
CCN(CC(=O)NCc1cccs1)C(=O)c1cccc(S(=O)(=O)N2CCc3ccccc32)c1 | . | . | . | . | . | / | /
COc1ccc(OC)c(C2CC(=O)Nc3cc(OC)c(OC)c(OC)c32)c1 (stereo not given) | . | 55.8 | . | . | . | . | /
COc1ccc(Cc2nnc(N/N=C/c3ccc(Br)cc3)[nH]c2=O)cc1OC | . | . | . | . | . | / | /
COc1ccc(-n2c(-c3ccc(Br)cc3)c[n+]3c2CCC3)cc1 | . | . | . | . | . | / | /
COc1cc(-c2csc(N3CCOCC3)n2)cc(OC)c1OC | . | . | . | . | . | / | /
CN(C)C1=NCCN1CCC1CCCC1 | . | . | . | . | . | / | /
CCN(/C(N)=N/c1nc(C)cc(C)n1)c1ccccc1 | . | . | . | . | . | / | /
O=C(CN1C(=O)/C(=C/c2cccc(Br)c2)SC1=S)N1CCCC1 | . | 62 | . | . | . | 76 | 63
O=C(NCC(=O)N1CCN(S(=O)(=O)c2ccccc2C(F)(F)F)CC1)c1sc2ccccc2c1Cl | . | 56.8 | . | . | . | . | /
COc1ccc(S(=O)(=O)N2CCN(C(=O)c3cc(-c4ccc(C)cc4)n[nH]3)CC2)cc1 | . | . | . | . | / | / | /
Cc1ccc2[nH]c3c(=O)n(CC(=O)Nc4ccccc4N4CCN(C)CC4)ncc3c2c1 | . | 61.2 | . | . | . | . | /
Cc1ccc2nc(-c3ccc(NC(=S)NC4CC(C)(C)NC(C)(C)C4)cc3)sc2c1 | 58.2 | 98.6 | . | 120.9 | . | . | /
CC1=NN(c2nc(-c3ccc(C)cc3)cs2)C(=O)C1N=Nc1ccccc1O (stereo not given) | . | 72.5 | 54.8 | 63.3 | . | 80.0 | .
COc1ccc(-c2nnn(CC(=O)N(Cc3ccc(F)cc3)C(C(=O)NC3CCCC3)c3ccc(F)cc3)n2)cc1 (stereo not given) | . | 75 | . | . | . | . | /
N#CC1=C(N)N2C(=C(C#N)C1c1ccccc1)Sc1ccccc12 (stereo not given) | . | . | . | . | . | / | /
Cc1cc(OCC(=O)N2CCN(c3ccccc3)CC2)c2c(C)cc(=O)oc2c1 | . | 76.0 | . | . | . | . | /
CC(=O)c1c(C)[nH]c(C(=O)Nc2cccc(S(=O)(=O)N3CCCC3)c2)c1C | / | 70 | / | / | . | . | /
C=CCc1cc(/C=C2/NC(=S)NC2=O)cc(OC)c1O | . | 55.3 | . | ? | . | . | /
SMILES | SKKanGAS inh | Mdm2 MdmX PPI | T cruzi inh | aSyn 5UTR inh | CSC inhib | Mdm2-MdmX conf | FLuc counter
O=C(NCC1CCN(Cc2cccc(Cl)c2)CC1)Nc1ccc(Cl)cc1 | . | . | . | . | . | / | /
COC(=O)[C@H]1[C@H]2C[C@@H]3c4[nH]c5cc(OC)ccc5c4CCN3C[C@H]2C[C@@H](OC(=O)/C=C/c2cc(OC)c(OC)c(OC)c2)[C@@H]1OC | / | 64 | / | / | . | . | 70
COc1cccc(/C=N/NC(=O)CNC(=O)C(c2ccccc2)c2ccccc2)c1O | . | 57 | . | . | / | 68 | .
CCCNC(=O)c1ccccc1NC(=O)COc1cccc2c1OC(C)(C)C2 | . | . | . | . | . | / | /
O=[N+]([O-])c1ccc(O)c(/C=N/Nc2nc3ccccc3[nH]2)c1 | 71 | 89 | . | . | 102 | 52 | 48
CCc1cccc(NC(=O)CCCCCC2NC(=O)NC2C)c1 (stereo not given) | . | . | . | . | . | / | /
Cc1cc(C)cc(OCC(=O)NNC(=O)c2ccccn2)c1 | / | 50.4 | / | / | . | . | /
CC1CCC(NC(=O)C2CCC(CNS(=O)(=O)c3cccc4nsnc34)CC2)CC1 (stereo not given) | . | 56.5 | . | . | . | . | /
COc1ccc(NS(=O)(=O)c2ccc3ccccc3c2)c2ncccc12 | 94 | 92 | 57 | . | / | 88 | 37
Cc1ccc(S(=O)(=O)Nc2cccc(-c3ccc4nnc(C)n4n3)c2)s1 | . | 64.7 | . | . | / | . | /
O=c1[nH]c2ccc([N+](=O)[O-])cc2nc1/C=C(\O)c1ccccc1 | . | 81 | . | . | . | . | /
CC(=O)Nc1ccc(NC(=O)c2cc(-c3ccc(C)c(C)c3O)n[nH]2)cc1 | . | . | . | . | . | / | /
COC(=O)c1cc(NC(=O)CN(C)C2CCS(=O)(=O)C2)cc(C(=O)OC)c1 (stereo not given) | / | . | / | / | . | / | /
O=C(NC1CCCCC1)C(c1ccc(F)cc1)N(CCc1ccccc1)C(=O)CN1C(=O)c2ccccc2S1(=O)=O (stereo not given) | . | / | . | . | . | / | /
CC(=O)c1ccc(-c2ccc(-c3cc(=O)oc4c(C(C)C)ccc(C)c34)cc2)cc1 | / | . | / | / | / | / | /
CC(=O)Nc1ccc(S(=O)(=O)NCC2CCC(C(=O)N3CC(C)CC(C)C3)CC2)cc1 (stereo not given) | . | . | . | . | . | / | /
O=C(CCc1nnc(-c2ccsc2)o1)N1CCCCC1CCn1ccnc1 (stereo not given) | . | . | . | . | . | / | /
Oc1cccc(-c2nc3ccccc3s2)c1 | . | . | . | . | . | / | /
S=C(Nc1ccc(-c2nc3ccccc3[nH]2)cc1)Nc1cccnc1 | . | . | . | . | . | / | /
Cc1cc(C)c(S(=O)(=O)N(C)CC(=O)NCc2ccncc2)c(C)c1 | . | . | . | . | . | / | /
O=C1/C(=C/c2ccccc2Cl)SC(=S)N1CCCC(=O)N(CCO)c1ccccc1 | . | 98 | . | . | . | . | /
COc1cc(/C=N/N=C(N)N)ccc1OCc1ccccc1Cl | . | 100.0 | 55.4 | . | . | . | 73.8
CN(C(=O)OC(C)(C)C)c1ccc(-c2nc3ccccc3s2)cc1 | . | 88 | . | 104 | . | 90 | .
CC(=O)N1CCC(C(=O)Nc2ccc(S(=O)(=O)NCCc3ccccc3)cc2)CC1 | . | . | . | . | . | / | /
O=C(/C=C/C(=O)NCc1cccs1)NCc1cccs1 | . | 62 | . | . | . | . | /
Cc1cc(C)n(CC(=O)N/N=C/c2cc([N+](=O)[O-])ccc2O)n1 | . | . | . | . | . | / | /
Cc1cc2oc(=O)cc(CN3CCCCC3C)c2cc1Cl (stereo not given) | . | . | . | . | . | / | /
Clc1ccc(-[n+]2c(-c3cccc(Br)c3)[nH]c3nc4ccccc4nc32)cc1 | 85 | 61 | . | . | . | . | /

Screening results from PubChem.
